Assay results from paper PMC6333999 (Cancer Research and Treatment : Official Journal of Korean …, 2018).

How the values were obtained:
p38α [1] = settings: background statement, no reference given; cited from earlier work
p38α [2] = test: SPR binding of peptide with p38α; settings: BIAcore 3000, p38α on Ni-NTA chip, peptide in HBS-EP buffer
How it was run: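 Pure p38α protein captured on an Ni-NTA chip. Test peptide in HBS-EP buffer injected at 0.23, 0.46 and 0.77 mM. Sensorgrams recorded, and association (KA) and dissociation (KD) constants fitted from them.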

p38δ = test: Percentage inhibition assay by ELISA; format: biochemical
How it was run: (§1)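 Added to ATF-2-coated plates, 1 h at 37°C. Anti-phospho-ATF-2 1:400, then AP anti-rabbit IgG 1:4,000, each 1 h at 37°C. pNPP (pH 8.1) 90 min, NaOH stop, A405. Enzyme without peptide taken as 100% activity for % inhibition.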

p38α [3] = test: Percentage inhibition assay by ELISA; format: biochemical; settings: ATF-2 substrate, same experiment as p38δ
How it was run: as §1

[4] = target: T1, recombinant GST-tag p38δ protein (UniProt O15264); test: SPR
T1 sequence: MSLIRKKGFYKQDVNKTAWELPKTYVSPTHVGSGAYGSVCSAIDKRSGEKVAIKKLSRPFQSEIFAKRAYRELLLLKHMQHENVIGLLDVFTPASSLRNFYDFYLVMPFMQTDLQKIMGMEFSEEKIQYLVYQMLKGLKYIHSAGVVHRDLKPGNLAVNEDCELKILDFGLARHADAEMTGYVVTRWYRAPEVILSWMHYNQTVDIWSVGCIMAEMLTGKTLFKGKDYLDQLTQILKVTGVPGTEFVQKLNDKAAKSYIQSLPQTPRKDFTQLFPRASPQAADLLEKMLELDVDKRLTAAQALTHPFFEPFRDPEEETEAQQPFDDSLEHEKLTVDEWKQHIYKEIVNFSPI

C[S+]([O-])c1ccc(-c2nc(-c3ccncc3)c(-c3ccc(F)cc3)[nH]2)cc1 (stereo not drawn) [SB203580]
specificity for p38α (p38α [1]): very specific p38α inhibitor

WFYH
binding to p38α (p38α [2]): no binding was observed | percentage inhibition of p38δ (p38δ; 75 μM peptide, ELISA, ATF-2 substrate, 100 μM ATP, pH 7.5, 37°C, 1 hour, 405 nm): 77% | phosphorylation of ATF-2 by p38δ (p38δ; kinetic assays, pure p38δ protein incubated with peptide): reduction in phosphorylation of ATF-2 | inhibition of p38α (p38α [3]): no inhibition

WFYH [WFYH tetrapeptide]
Kd [4]: 0.704 nM
